Reference: ChEMBL document CHEMBL1124728, “Small peptide inhibitors of smooth muscle myosin light chain kinase” (J Med Chem, 1990)
Non-standard residues stand in square brackets, D forms with d. Residues, ends and D or L forms follow the SMILES beside them. ξ: configuration not given here. *: point of attachment. Tyr(3,5-I2) = N[C@@H](Cc1cc(I)c(O)c(I)c1)C(=O)O; Bip = N[C@@H](Cc1ccc(-c2ccccc2)cc1)C(=O)O; Tyr(3-I) = N[C@@H](Cc1ccc(O)c(I)c1)C(=O)O; Dip = N[C@H](C(=O)O)C(c1ccccc1)c1ccccc1; 1Nal = N[C@@H](Cc1cccc2ccccc12)C(=O)O; 2Nal = N[C@@H](Cc1ccc2ccccc2c1)C(=O)O; Cha = N[C@@H](CC1CCCCC1)C(=O)O; OCH2CH2Ph = c1ccc(CCO*)cc1; ξαMeS = CC(N)(CO)C(=O)O; X3 = c1ccc(CCCCO*)cc1; NHBn = c1ccc(CN*)cc1; OBn = c1ccc(CO*)cc1; X2 = CCCCO*

The compounds below were run against T1, Myosin light chain kinase, smooth muscle (Gallus gallus, UniProt P11799) (assay: Inhibition of calmodulin-independent form of myosin light chain kinase isolated from chicken gizzard.).
T1 sequence (P11799 whole entry): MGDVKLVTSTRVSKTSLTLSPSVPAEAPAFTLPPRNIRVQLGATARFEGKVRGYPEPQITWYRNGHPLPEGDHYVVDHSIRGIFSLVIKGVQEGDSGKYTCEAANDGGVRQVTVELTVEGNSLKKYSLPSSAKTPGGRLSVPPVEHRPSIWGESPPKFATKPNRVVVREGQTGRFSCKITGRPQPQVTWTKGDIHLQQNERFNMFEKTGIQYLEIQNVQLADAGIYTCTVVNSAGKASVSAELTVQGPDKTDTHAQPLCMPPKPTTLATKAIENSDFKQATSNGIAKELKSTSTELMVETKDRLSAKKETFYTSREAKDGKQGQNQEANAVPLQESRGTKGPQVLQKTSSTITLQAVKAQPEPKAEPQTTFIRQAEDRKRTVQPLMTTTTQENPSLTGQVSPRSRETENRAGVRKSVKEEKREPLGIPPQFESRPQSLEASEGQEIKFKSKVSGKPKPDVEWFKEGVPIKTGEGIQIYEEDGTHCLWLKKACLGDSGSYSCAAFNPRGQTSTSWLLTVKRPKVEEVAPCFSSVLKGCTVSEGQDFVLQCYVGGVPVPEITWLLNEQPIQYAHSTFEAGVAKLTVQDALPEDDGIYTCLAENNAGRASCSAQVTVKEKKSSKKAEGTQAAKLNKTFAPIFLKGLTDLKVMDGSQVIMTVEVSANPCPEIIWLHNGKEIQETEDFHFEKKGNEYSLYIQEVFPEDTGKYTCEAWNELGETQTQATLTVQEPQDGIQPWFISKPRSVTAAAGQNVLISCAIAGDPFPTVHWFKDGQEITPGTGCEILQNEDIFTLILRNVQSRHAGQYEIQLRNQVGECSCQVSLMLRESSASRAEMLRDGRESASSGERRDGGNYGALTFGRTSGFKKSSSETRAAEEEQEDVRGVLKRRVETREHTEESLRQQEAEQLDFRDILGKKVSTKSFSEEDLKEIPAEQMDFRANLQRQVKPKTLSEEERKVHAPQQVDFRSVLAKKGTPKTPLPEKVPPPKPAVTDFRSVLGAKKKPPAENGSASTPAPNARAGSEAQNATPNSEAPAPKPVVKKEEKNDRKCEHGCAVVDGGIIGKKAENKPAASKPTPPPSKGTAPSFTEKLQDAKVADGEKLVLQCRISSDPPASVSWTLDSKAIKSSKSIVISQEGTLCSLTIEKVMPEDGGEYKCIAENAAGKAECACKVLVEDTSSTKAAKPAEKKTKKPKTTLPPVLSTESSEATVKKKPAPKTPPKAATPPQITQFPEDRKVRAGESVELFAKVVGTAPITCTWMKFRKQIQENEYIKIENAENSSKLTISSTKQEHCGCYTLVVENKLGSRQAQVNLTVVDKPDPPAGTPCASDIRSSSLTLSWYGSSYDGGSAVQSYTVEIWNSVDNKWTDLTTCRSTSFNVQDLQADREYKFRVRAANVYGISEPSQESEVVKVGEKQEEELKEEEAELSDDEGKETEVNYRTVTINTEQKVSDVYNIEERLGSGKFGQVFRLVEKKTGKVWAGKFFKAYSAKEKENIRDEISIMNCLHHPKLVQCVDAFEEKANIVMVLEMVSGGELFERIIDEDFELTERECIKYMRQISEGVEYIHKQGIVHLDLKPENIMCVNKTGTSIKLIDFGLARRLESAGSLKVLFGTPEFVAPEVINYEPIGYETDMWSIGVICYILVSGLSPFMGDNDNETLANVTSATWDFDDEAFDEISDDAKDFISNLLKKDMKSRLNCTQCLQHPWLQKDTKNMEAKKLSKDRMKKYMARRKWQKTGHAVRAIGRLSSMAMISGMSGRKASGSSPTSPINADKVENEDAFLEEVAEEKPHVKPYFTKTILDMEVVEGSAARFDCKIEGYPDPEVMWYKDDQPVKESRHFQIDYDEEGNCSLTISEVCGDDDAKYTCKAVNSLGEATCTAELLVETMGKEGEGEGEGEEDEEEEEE
Summary of the method: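 Chicken gizzard MLCK made calmodulin-independent by limited trypsin digestion. It was started with ATP and stopped with HCl. Phosphate in substrate was counted on phosphocellulose filters. IC50 was read graphically from duplicates at four concentrations and reported as the mean, or as % inhibition at one concentration.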

| IC50 | Structure (SMILES) |
| --- | --- |
| 12 µM | CC(C)[C@H](NC(=O)[C@H](CC(N)=O)NC(=O)[C@H](N)CO)C(=O)N[C@@H](Cc1ccccc1)C(=O)N[C@@H](C)C(=O)OCc1ccccc1 |
| 0.6 µM | CC(C)[C@H](NC(=O)[C@H](CC(N)=O)NC(=O)[C@@H](N)CO)C(=O)N[C@H](/C=C/C(CCCc1ccccc1)CCCc1ccccc1)Cc1ccccc1 |
| 18 µM | CC(C)[C@H](NC(=O)[C@H](C)NC(=O)[C@@H](N)CO)C(=O)N[C@@H](Cc1ccccc1)C(=O)N[C@@H](C)C(=O)OCc1ccccc1 (H-SAVFA-OBn) |
| 278 µM | CC(C)[C@H](/C=C/[C@H](CC(N)=O)NC(=O)[C@@H](N)CO)C(=O)N[C@@H](Cc1ccccc1)C(=O)N[C@@H](C)C(=O)NCc1ccccc1 |
| 12 µM | CC(C)[C@H](NC(=O)[C@H](CC(N)=O)NC(=O)[C@@H](N)CO)C(=O)N[C@H](CCCCc1ccccc1)Cc1ccccc1 |
| 64 µM | CC(C)[C@H](NC(=O)[C@H](CC(N)=O)NC(=O)[C@@H](N)CO)C(=O)N[C@@H](Cc1ccccc1)C(=O)N[C@H](C)C(=O)OCc1ccccc1 |
| 5 µM | CC(C)[C@H](NC(=O)[C@H](CC(N)=O)NC(=O)[C@@H](N)CO)C(=O)N[C@@H](Cc1ccc(-c2ccccc2)cc1)C(=O)N[C@@H](C)C(=O)OCc1ccccc1 (H-SNV[Bip]A-OBn) |
| 185 µM | CCCCOC(=O)[C@H](C)NC(=O)[C@H](Cc1ccccc1)NC(=O)[C@@H](NC(=O)[C@H](CC(N)=O)NC(=O)[C@@H](N)CO)C(C)C (H-SNVFA-X2) |
| 23 µM | CC(C)[C@H](NC(=O)[C@H](CC(N)=O)NC(=O)[C@@H](N)CO)C(=O)N[C@H](/C=C/[C@@H](C)COCc1ccccc1)Cc1ccccc1 |
| 2 µM | CC(C)[C@H](NC(=O)[C@H](CC(N)=O)NC(=O)[C@@H](N)CO)C(=O)N[C@@H](Cc1cccc2ccccc12)C(=O)N[C@@H](C)C(=O)OCc1ccccc1 (H-SNV[1Nal]A-OBn) |
| 75 µM | CC(C)[C@H](NC(=O)[C@H](CC(N)=O)NC(=O)[C@@H](N)CO)C(=O)N[C@H](Cc1ccccc1)C(=O)N[C@@H](C)C(=O)OCc1ccccc1 |
| 190 µM | C[C@H](NC(=O)[C@H](Cc1ccccc1)NC(=O)[C@@H](NC(=O)[C@H](CC(N)=O)NC(=O)[C@@H](N)CO)[C@@H](C)O)C(=O)OCc1ccccc1 (H-SNTFA-OBn) |
| 24 µM | CC(C)[C@H](NC(=O)[C@@H](NC(=O)[C@@H](N)CO)C(C)C)C(=O)N[C@@H](Cc1ccccc1)C(=O)N[C@@H](C)C(=O)OCc1ccccc1 (H-SVVFA-OBn) |
| 186 µM | CC(C)[C@@H](NC(=O)[C@@H](CC(N)=O)NC(=O)[C@@H](N)CO)C(=O)N[C@@H](Cc1ccccc1)C(=O)N[C@@H](C)C(=O)OCc1ccccc1 |
| 50 µM | CC(C)[C@H](NC(=O)[C@H](CC(N)=O)NC(=O)[C@@H](N)CO)C(=O)N[C@@H](Cc1ccccc1)C(=O)N[C@@H](C)C(=O)OCCc1ccccc1 (H-SNVFA-OCH2CH2Ph) |
| 3.9 µM | CC(C)[C@H](NC(=O)[C@H](CC(N)=O)NC(=O)[C@@H](N)CO)C(=O)N[C@H](/C=C/C=C/c1ccccc1)Cc1ccccc1 |
| 262 µM | CC(C)[C@@H](CN[C@@H](Cc1ccccc1)C(=O)N[C@@H](C)C(=O)OCc1ccccc1)NC(=O)[C@H](CC(N)=O)NC(=O)[C@@H](N)CO |
| 17 µM | CC(C)[C@H](NC(=O)[C@H](CC(N)=O)NC(=O)[C@@H](N)CO)C(=O)N[C@H](/C=C\[C@@H](C)COCc1ccccc1)Cc1ccccc1 |
| 36 µM | CC(C)[C@@H](/C=C/[C@@H](Cc1ccccc1)C(=O)N[C@@H](C)C(=O)OCc1ccccc1)NC(=O)[C@H](CC(N)=O)NC(=O)[C@@H](N)CO |
| 16 µM | CC(C)[C@H](NC(=O)[C@H](CC(N)=O)NC(=O)[C@@H](N)CO)C(=O)N[C@@H](Cc1ccccc1)C(=O)N[C@@H](C)C(=O)NCc1ccccc1 (H-SNVFA-NHBn) |

What follows are compounds tested against T1, Myosin light chain kinase, smooth muscle (assay: Inhibition of native form of chicken MLCK (myosin light chain kinase)).
Summary of the method: (§1)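 Native calmodulin-dependent gizzard MLCK, over 95% homogeneous, with 200 nM calmodulin, 1 mM EGTA and about 200 μM excess free Ca2+. Started with ATP and stopped with HCl; phosphocellulose filter counting. Graphical IC50 from duplicates at four concentrations, or % inhibition at a single concentration.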

| IC50 | Structure (SMILES) |
| --- | --- |
| 5 µM | CC(C)[C@H](NC(=O)[C@H](CC(N)=O)NC(=O)[C@H](N)CO)C(=O)N[C@@H](Cc1ccccc1)C(=O)N[C@@H](C)C(=O)OCc1ccccc1 |
| 6 µM | CC(C)[C@H](NC(=O)[C@H](CC(N)=O)NC(=O)[C@@H](N)CO)C(=O)N[C@H](C(=O)N[C@@H](C)C(=O)OCc1ccccc1)C(c1ccccc1)c1ccccc1 (H-SNV[Dip]A-OBn) |
| 56 µM | CC(C)[C@H](NC(=O)[C@H](CC(N)=O)NC(=O)[C@@H]1C[C@H](O)CN1)C(=O)N[C@@H](Cc1ccccc1)C(=O)N[C@@H](C)C(=O)OCc1ccccc1 |
| 18 µM | CC(C)[C@H](NC(=O)[C@H](CC(N)=O)NC(=O)[C@@H](N)[C@@H](C)O)C(=O)N[C@@H](Cc1ccccc1)C(=O)N[C@@H](C)C(=O)OCc1ccccc1 (H-TNVFA-OBn) |
| 76 µM | CSCC[C@H](N)C(=O)N[C@@H](CC(N)=O)C(=O)N[C@H](C(=O)N[C@@H](Cc1ccccc1)C(=O)N[C@@H](C)C(=O)OCc1ccccc1)C(C)C (H-MNVFA-OBn) |
| 15 µM | CC(C)[C@H](NC(=O)[C@H](CC(N)=O)NC(=O)[C@H](CO)NC(=O)[C@@H](N)[C@@H](C)O)C(=O)N[C@@H](Cc1ccccc1)C(=O)N[C@@H](C)C(=O)OCc1ccccc1 (H-TSNVFA-OBn) |
| 3 µM | CC(C)C[C@H](NC(=O)[C@H](CC(N)=O)NC(=O)[C@@H](N)CO)C(=O)N[C@@H](Cc1ccccc1)C(=O)N[C@@H](C)C(=O)OCc1ccccc1 (H-SNLFA-OBn) |
| 30 µM | CSCC[C@H](NC(=O)[C@H](CC(N)=O)NC(=O)[C@@H](N)CO)C(=O)N[C@@H](Cc1ccccc1)C(=O)N[C@@H](C)C(=O)OCc1ccccc1 (H-SNMFA-OBn) |
| 45 µM | CC(C)[C@H](NC(=O)[C@H](CC(N)=O)NC(=O)[C@@H](N)CO)C(=O)N[C@@H](Cc1ccc(O)cc1)C(=O)N[C@@H](C)C(=O)OCc1ccccc1 (H-SNVYA-OBn) |
| 1 µM | CC(C)[C@H](NC(=O)[C@H](CC(N)=O)NC(=O)[C@@H](N)CO)C(=O)N[C@@H](Cc1ccc(-c2ccccc2)cc1)C(=O)N[C@@H](C)C(=O)OCc1ccccc1 (H-SNV[Bip]A-OBn) |
| 350 µM | CC(C)[C@H](NC(=O)[C@H](CC(N)=O)NC(=O)C(C)(N)CO)C(=O)N[C@@H](Cc1ccccc1)C(=O)N[C@@H](C)C(=O)OCc1ccccc1 (stereo partly drawn) (H-[ξαMeS]NVFA-OBn) |
| 2 µM | CC(C)[C@H](NC(=O)[C@H](CC(N)=O)NC(=O)[C@@H](N)CO)C(=O)N[C@@H](Cc1cccc2ccccc12)C(=O)N[C@@H](C)C(=O)OCc1ccccc1 (H-SNV[1Nal]A-OBn) |
| 8 µM | CC(C)[C@H](NC(=O)[C@H](CC(N)=O)NC(=O)[C@@H](N)CS)C(=O)N[C@@H](Cc1ccccc1)C(=O)N[C@@H](C)C(=O)OCc1ccccc1 (H-CNVFA-OBn) |
| 38 µM | CC(C)[C@H](NC(=O)[C@H](CC(N)=O)NC(=O)[C@H](CO)NC(=O)[C@@H](NC(=O)[C@H](C)NC(=O)[C@@H](N)CCCNC(=N)N)[C@@H](C)O)C(=O)N[C@@H](Cc1ccccc1)C(=O)N[C@@H](C)C(=O)OCc1ccccc1 (H-RATSNVFA-OBn) |
| 19 µM | CC(C)[C@H](NC(=O)[C@H](CC(N)=O)NC(=O)[C@@H](N)CO)C(=O)N[C@@H](Cc1ccccc1)C(=O)N[C@@H](C)C(=O)OCCCCc1ccccc1 (H-SNVFA-X3) |
| 15 µM | CC(C)[C@H](NC(=O)[C@H](CC(N)=O)NC(=O)[C@@H](N)CO)C(=O)N[C@@H](Cc1ccccc1)C(=O)N[C@@H](C)C(=O)OCCc1ccccc1 (H-SNVFA-OCH2CH2Ph) |
| 200 µM | CC(C)[C@H](NC(=O)[C@H](CC(N)=O)NC(=O)[C@@H]1CCCN1)C(=O)N[C@@H](Cc1ccccc1)C(=O)N[C@@H](C)C(=O)OCc1ccccc1 (H-PNVFA-OBn) |
| 7 µM | CC(C)[C@H](NC(=O)[C@H](CC(N)=O)NC(=O)[C@@H](N)CO)C(=O)N[C@@H](Cc1cc(I)c(O)c(I)c1)C(=O)N[C@@H](C)C(=O)OCc1ccccc1 (H-SNV[Tyr(3,5-I2)]A-OBn) |
| 12 µM | CC(C)[C@H](NC(=O)[C@H](CC(N)=O)NC(=O)[C@@H](N)CO)C(=O)N[C@@H](CC1CCCCC1)C(=O)N[C@@H](C)C(=O)OCc1ccccc1 (H-SNV[Cha]A-OBn) |
| 450 µM | CC(C)[C@H](NC(=O)CNC(=O)[C@@H](N)CO)C(=O)N[C@@H](Cc1ccccc1)C(=O)N[C@@H](C)C(=O)OCc1ccccc1 (H-SGVFA-OBn) |
| 12 µM | CC(C)[C@@H](NC(=O)[C@@H](CC(N)=O)NC(=O)[C@H](N)CO)C(=O)N[C@H](Cc1ccccc1)C(=O)N[C@H](C)C(=O)OCc1ccccc1 |
| 1 µM | CC(C)[C@H](NC(=O)[C@H](CC(N)=O)NC(=O)[C@@H](N)CO)C(=O)N[C@@H](Cc1ccc(O)c(I)c1)C(=O)N[C@@H](C)C(=O)OCc1ccccc1 (H-SNV[Tyr(3-I)]A-OBn) |
| 12 µM | CC(C)[C@H](NC(=O)[C@H](CC(N)=O)NC(=O)[C@@H](N)CO)C(=O)N[C@@H](Cc1ccc2ccccc2c1)C(=O)N[C@@H](C)C(=O)OCc1ccccc1 (H-SNV[2Nal]A-OBn) |
| 43 µM | CC(C)[C@H](NC(=O)[C@H](CC(N)=O)NC(=O)[C@@H](N)CO)C(=O)N[C@@H](Cc1ccccc1)C(=O)N[C@@H](CO)C(=O)OCc1ccccc1 (H-SNVFS-OBn) |
| 160 µM | CC(C)[C@H](NC(=O)[C@H](CC(N)=O)NC(=O)[C@@H](N)CO)C(=O)N[C@@H](Cc1ccccc1)C(=O)OCc1ccccc1 (H-SNVF-OBn) |
| 6 µM | CC(C)[C@H](NC(=O)[C@H](CC(N)=O)NC(=O)[C@@H](N)CO)C(=O)N[C@@H](Cc1c[nH]c2ccccc12)C(=O)N[C@@H](C)C(=O)OCc1ccccc1 (H-SNVWA-OBn) |
| 15 µM | CC(C)[C@H](NC(=O)[C@H](CC(N)=O)NC(=O)[C@@H](N)CO)C(=O)N[C@@H](Cc1ccccc1)C(=O)N[C@@H](C)C(=O)NCc1ccccc1 (H-SNVFA-NHBn) |
| 31 µM | CC(C)[C@H](NC(=O)[C@H](CC(N)=O)NC(=O)[C@H](CO)NC(=O)[C@@H](NC(=O)[C@H](C)N)[C@@H](C)O)C(=O)N[C@@H](Cc1ccccc1)C(=O)N[C@@H](C)C(=O)OCc1ccccc1 (H-ATSNVFA-OBn) |
| 50 µM | C[C@H](NC(=O)[C@H](Cc1ccccc1)NC(=O)[C@H](Cc1ccccc1)NC(=O)[C@H](CC(N)=O)NC(=O)[C@@H](N)CO)C(=O)OCc1ccccc1 (H-SNFFA-OBn) |

These compounds were tested against Myosin light chain kinase, smooth muscle (Gallus gallus) (UniProt P11799) (assay: Inhibition of native form of myosin light chain kinase at from chicken gizzard 100 uM).
Chain of Myosin light chain kinase, smooth muscle (Gallus gallus) (P11799 whole entry): as above
Summary of the method: as §1

| inhibition | Structure (SMILES) |
| --- | --- |
| 14% | CC(C)[C@H](NC(=O)[C@@H](CC(N)=O)NC(=O)[C@H](N)CO)C(=O)N[C@@H](Cc1ccccc1)C(=O)N[C@@H](C)C(=O)OCc1ccccc1 |
| 15% | CC(C)[C@H](NC(=O)[C@H](CO)NC(=O)[C@@H](N)CO)C(=O)N[C@@H](Cc1ccccc1)C(=O)N[C@@H](C)C(=O)OCc1ccccc1 (H-SSVFA-OBn) |
| 0% | CC(C)[C@@H](NC(=O)[C@H](CC(N)=O)NC(=O)[C@@H](N)CO)C(=O)N[C@@H](Cc1ccccc1)C(=O)N[C@@H](C)C(=O)OCc1ccccc1 |
| 0% | CC(C)[C@H](NC(=O)[C@@H](CC(N)=O)NC(=O)[C@@H](N)CO)C(=O)N[C@@H](Cc1ccccc1)C(=O)N[C@@H](C)C(=O)OCc1ccccc1 |
